Results gathered from unrelated publications.
Compare with care: the assays were run in different laboratories.
Target: Cyclin-dependent kinase 5 (CDK5, Homo sapiens, UniProt Q00535)

`C[C@@H](c1ccc(-n2cnc3c(N)ncnc32)cc1)N1CCc2nn(C)c(Cc3ccccc3)c2C1=O` gave a remaining binding of 39% (binding, competition with immobilised ligand; 0.1 µM).
For `CN(CCCC(F)(F)F)c1nccc(-c2cnn3ncccc23)n1`, the remaining binding was 96% (binding; 1 µM).
`Nc1ncc2c(n1)-c1c([nH]c3ccc(C#CC4CC4)cc13)CCCC2` has a remaining binding of 96% (binding, competition with immobilised ligand; 1 µM).
For `CN([C@@H]1CCc2c(CC(=O)O)c3ccccc3n2C1)S(=O)(=O)c1ccc(F)cc1`, the remaining binding was 100% (cell-free assay, competition with immobilised ligand; 1 µM).
The remaining binding of `FC(F)(F)Oc1cccc(-c2cnc3ccc(-c4ccncc4)nn23)c1` is reported as 93% (cell-free assay, competition with immobilised ligand; 5 µM).
`CC1CCCN1c1nccc(-c2cnn3ncccc23)n1` (stereo not shown) gave a remaining binding of 96% (binding; 1 µM).
For `O=C(NCC1CCOCC1)c1n[nH]cc1NC(=O)c1c(F)cccc1F`, the remaining binding was 83% (binding, competition with immobilised ligand; 1 µM).
For `Cn1cc(Cl)c2c(Oc3c(F)cc(Nc4cc(Cl)nc(N)n4)cc3F)ccnc21`, the remaining binding was 100% (cell-free assay, competition with immobilised ligand; 0.1 µM).
With `N[C@@H]1CCN(c2nccc(-c3cnn4ncccc34)n2)C1` the remaining binding was 100% (binding; 1 µM).
The remaining binding of `O=C(c1ccc(Nc2nccc(-c3cc4ccccc4s3)n2)cc1)N1CCC(N2CCCC2)CC1` is reported as 92% (binding, competition with immobilised ligand; 1 µM).
`C=CC(=O)N1CCC(C(=O)NCC(=O)N2CCN(c3nc(-c4cnc(N)nc4C(F)F)nc(N4CCOCC4)n3)CC2)CC1` has a remaining binding of 100% (binding, competition with immobilised ligand; 1 µM).
With `C[C@H]1CCN(c2nccc(-c3cnn4ncccc34)n2)C1` the remaining binding was 97% (binding; 1 µM).
The remaining binding of `O=C(c1ccc(Nc2ncc(Cl)c(-c3ccc(Cl)s3)n2)cc1)N1CCC(N2CCCC2)CC1` is reported as 26% (binding, competition with immobilised ligand; 1 µM).
The remaining binding of `Cc1cnn2ncc(-c3ccnc(N(C)C)n3)c2c1` is reported as 100% (binding; 1 µM).
For `CSc1cccnc1N1CCN(Cc2nc3ccccc3[nH]2)CC1`, the remaining binding was 99% (cell-free assay, competition with immobilised ligand; 1 µM).
For `O=C(NCCCN1CCOCC1)c1ccc(Nc2nccc(-c3cc4ccccc4s3)n2)cc1`, the remaining binding was 84% (binding, competition with immobilised ligand; 1 µM).
With `CCCCN(CCCC)C(=O)CN1C[C@@H](c2cc(OC)c3c(c2)OCO3)[C@H](C(=O)O)[C@H]1CC(C)(C)CCC` the remaining binding was 97.7% (cell-free assay, competition with immobilised ligand; 1 µM).
`COc1ccnn2ncc(-c3ccnc(N(C)C)n3)c12` gave a remaining binding of 100% (binding; 1 µM).
For `CNCc1ccccc1-c1csc([C@@H](C)Nc2nc(C)nc3cc(OC)c(OC)cc23)c1`, the remaining binding was 78% (cell-free assay, competition with immobilised ligand; 1 µM).
The remaining binding of `COc1cnc(Nc2cccc(S(N)(=O)=O)c2)nc1N1CCN(c2ccccc2)CC1` is reported as 100% (binding, competition with immobilised ligand; 1 µM).
`CCS(=O)(=O)c1cc2cc(C[C@](O)(CC(C)(C)c3ccc(F)cc3C(N)=O)C(F)(F)F)[nH]c2cn1` gave a remaining binding of 100% (cell-free assay, competition with immobilised ligand; 1 µM).
`CN(C)c1nccc(-c2cnn3ncccc23)n1` gave a remaining binding of 100% (binding; 1 µM).
